TDP2 inh – TDP2 (human) inhibition, absorbance primary screen; O95551; AID 720702; 370,000 compounds, 0.34% hits; recombinant TDP2, T5PNP hydrolysis, p-nitrophenol absorbance 415 nm; inhibition, % at 12.8 µM;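 active = inhibition above the mean of all tested compounds plus 3 SD, set per campaign, cut at about 25% in these data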;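 note: 0% = DMSO with enzyme and 100% = buffer with substrate but no TDP2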
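test system = human TDP2 enzyme | input = TDP2 enzyme at 120 nM final | medium = 50 mM Tris-HCl pH 7.5 with Mg2+, KCl, DTT, BSA | also added = T5PNP substrate, 5 mM | times = 2 h at 37 °C | technique = epi absorbance | benchmarks = high control without enzyme, low control DMSO plus TDP2 | replication = each compound tested once, singlicate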
Rin1-Abl PPI inh – human Rin1-Abl interaction inhibition. P00519+Q13671. AID 588664. TR-FRET Rin1/Abl binding, biochemical. 360,000 compounds, 0.4% hits. inhibition, % at 7.35 µM; in the data active = inhibition above about 5%, passing the limit was not always enough
Target sequence (P00519 whole entry, looked up): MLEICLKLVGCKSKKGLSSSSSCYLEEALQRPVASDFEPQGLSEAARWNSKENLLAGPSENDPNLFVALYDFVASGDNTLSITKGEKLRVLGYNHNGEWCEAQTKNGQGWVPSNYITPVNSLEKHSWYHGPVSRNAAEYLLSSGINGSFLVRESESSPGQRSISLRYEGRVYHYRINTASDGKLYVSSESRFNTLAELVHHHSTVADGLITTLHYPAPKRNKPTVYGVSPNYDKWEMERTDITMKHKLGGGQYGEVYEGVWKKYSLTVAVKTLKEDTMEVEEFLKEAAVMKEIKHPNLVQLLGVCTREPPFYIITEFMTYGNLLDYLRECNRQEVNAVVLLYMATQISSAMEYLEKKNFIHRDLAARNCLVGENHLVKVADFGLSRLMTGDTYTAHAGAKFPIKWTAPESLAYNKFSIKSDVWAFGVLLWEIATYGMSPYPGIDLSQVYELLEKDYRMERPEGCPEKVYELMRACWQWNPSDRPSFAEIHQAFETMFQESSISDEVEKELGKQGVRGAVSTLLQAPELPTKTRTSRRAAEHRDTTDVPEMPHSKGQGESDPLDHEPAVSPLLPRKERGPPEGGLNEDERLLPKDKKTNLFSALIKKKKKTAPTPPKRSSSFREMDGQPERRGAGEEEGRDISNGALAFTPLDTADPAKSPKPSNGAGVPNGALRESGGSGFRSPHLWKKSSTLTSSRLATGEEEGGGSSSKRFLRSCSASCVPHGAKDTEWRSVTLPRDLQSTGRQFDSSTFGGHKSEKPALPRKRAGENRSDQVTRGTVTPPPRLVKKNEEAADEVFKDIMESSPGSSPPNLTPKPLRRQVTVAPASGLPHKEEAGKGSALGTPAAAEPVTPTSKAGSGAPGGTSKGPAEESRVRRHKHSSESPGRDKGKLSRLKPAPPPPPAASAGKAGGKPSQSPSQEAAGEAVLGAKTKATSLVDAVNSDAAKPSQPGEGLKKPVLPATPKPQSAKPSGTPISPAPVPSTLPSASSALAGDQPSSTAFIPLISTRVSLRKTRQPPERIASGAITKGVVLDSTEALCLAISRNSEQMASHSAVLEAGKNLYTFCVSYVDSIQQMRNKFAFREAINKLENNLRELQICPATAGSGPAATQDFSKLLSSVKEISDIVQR
Target sequence (Q13671 whole entry, looked up): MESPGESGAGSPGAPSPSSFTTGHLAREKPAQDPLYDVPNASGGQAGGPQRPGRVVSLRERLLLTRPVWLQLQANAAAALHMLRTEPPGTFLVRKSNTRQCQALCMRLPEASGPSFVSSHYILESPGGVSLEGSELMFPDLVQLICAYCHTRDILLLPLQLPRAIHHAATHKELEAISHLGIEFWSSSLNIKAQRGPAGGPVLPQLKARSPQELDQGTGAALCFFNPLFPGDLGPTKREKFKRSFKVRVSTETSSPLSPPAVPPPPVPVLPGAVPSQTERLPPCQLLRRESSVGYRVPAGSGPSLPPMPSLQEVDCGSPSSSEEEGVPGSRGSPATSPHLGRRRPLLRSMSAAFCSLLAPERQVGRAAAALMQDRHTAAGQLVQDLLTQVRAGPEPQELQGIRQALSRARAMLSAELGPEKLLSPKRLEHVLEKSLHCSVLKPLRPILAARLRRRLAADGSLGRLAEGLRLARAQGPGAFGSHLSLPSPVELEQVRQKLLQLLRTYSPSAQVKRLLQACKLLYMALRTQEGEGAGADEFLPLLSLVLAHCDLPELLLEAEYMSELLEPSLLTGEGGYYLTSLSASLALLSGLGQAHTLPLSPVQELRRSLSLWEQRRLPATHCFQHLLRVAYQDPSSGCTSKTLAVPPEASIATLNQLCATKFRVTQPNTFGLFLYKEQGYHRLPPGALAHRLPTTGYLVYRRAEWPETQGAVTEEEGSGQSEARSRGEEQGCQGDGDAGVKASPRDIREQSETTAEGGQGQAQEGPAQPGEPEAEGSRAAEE
LEDGF integ inh – blocks HIV-1 LEDGF/p75-dependent DNA integration; TR-FRET IN-LEDGF/p75 DNA integration, Eu/Cy5; inhibition, % at 3.7 µM; 370,000 compounds, 0.64% hits;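 active = inhibition above the screen-wide mean plus 3 SD, cut at about 13% in these data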;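 note: signal is the Cy5 over europium emission ratio at 671 and 618 nm; 0% = plate median of compound wells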
UHRF1 binding – blocks human UHRF1 binding to methylated DNA. 370,000 compounds, 0.75% hits. UHRF1 binding to methylated oligo, TR-FRET. inhibition, % at 4.4 µM. Q96T88; in the data active = inhibition above about 21%;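 note: UHRF1 SRA domain binding a hemimethylated CpG hairpin DNA probe; 0% = median of test compound wells and 100% = reference inhibitor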
MBD2 DNA inh – inhibitors of human MBD2 binding to methylated oligonucleotide; TR-FRET; inhibition, % at 4.4 µM; 370,000 compounds, 0.31% hits; AID 686964; in the data active = inhibition above about 13%
Rin1-Abl confirm – Rin1-Abl interaction inhibition confirmation; shares compounds with Rin1-Abl PPI inh; TR-FRET Rin1-Abl binding, purified proteins; inhibition, % at 7.35 µM; 1,300 compounds, 49% hits; AID 602124
GFP quench – quenches GFP fluorescence, counter-screen for Rin1-Abl inhibitors. 1,300 compounds, 8.5% hits. shares compounds with Rin1-Abl PPI inh. inhibitors/quenchers counterscreen. inhibition, % at 6.75 µM. AID 602125;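 note: ABL1-eGFP fusion protein alone without its partner RIN1-SBP; 0% = protein with vehicle and 100% = wells lacking protein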
GFP quench dose – GFP fluorescence interference dose response. shares compounds with Rin1-Abl PPI inh. GFP fluorescence interference/quenching counterscreen. IC50, µM. 230 tested, under 10 active. AID 602182; call rule not given here;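 note: ABL1-eGFP fusion protein alone without its RIN1 binding partner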
Numbers without * were called inactive; / = no result given. Sampled rows, rich in hits. Any-hit rate of the full collection: about 1.9%. Cut-off read from the data, not from the text of the source, unless noted: active = inhibition above about 6.5%; inactive = the rest.

SMILES | TDP2 inh | Rin1-Abl PPI inh | LEDGF integ inh | UHRF1 binding | MBD2 DNA inh | Rin1-Abl confirm | GFP quench | others
Cn1c(=O)n(CCOc2ccccc2Cl)c2ccccc21 | 5 | -3 | -3 | -1 | -5 | / | /
Cc1ccc(NC(=O)CCCCCC2NC(=O)NC2C)cc1 (configuration not stated) | / | 88* | / | / | / | 91* | 0 | GFP quench dose=>68
CCCCn1c(N)c(N(CCOC)C(=O)C2CCN(S(=O)(=O)c3ccc(F)cc3)CC2)c(=O)[nH]c1=O | -3 | 0 | 5 | 1 | -7 | / | /
CCCc1c(O)nc(SCCN(CC)CC)[nH]c1=O | 9 | 7.6* | 0 | -3 | 4 | -2 | 0
COCc1cn(-c2ccc3c(c2)[C@]2(CC(=O)N(C)C2c2ccccc2)C(=O)N3CC(C)C)nn1 (some centres not stated) | 1 | / | 3 | 2 | 1 | / | /
CCn1c(SCc2ccc(C(=O)OC)o2)nnc1-c1c[nH]c2ccccc12 | 5 | 14* | 2 | -1 | -3 | 11* | 0
O=C(O)c1cccc(Cn2c(Cl)c(/C=N/NC(=O)c3ccccc3O)sc2=O)c1 | 3 | 5.2* | -3 | -2 | 1 | -4 | 3
CN(c1cccc(NC(=O)c2ccc(N(C)S(=O)(=O)c3ccccc3)cc2)c1)S(C)(=O)=O | -9 | 2 | 1 | 0 | -5 | / | /
C#CCOCCOCCOCCNc1nc(N2CCOCC2)nc(N2CCN(C(=O)CCCCCCCCCCNC(=O)[C@H](CO)n3cc(CCCCCN)nn3)CC2)n1 | 1 | 9.9* | -3 | -1 | 2 | 9.8* | -1
COC(=O)[C@]12CCCCC=C1N(Cc1ccccc1)C(=O)[C@H](CC(=O)NCc1cccc3ccccc13)C2 | 2 | / | 0 | 2 | -1 | / | /
CCOC(=O)[C@@]12CCCC3=C1N(CCC3)C(=O)[C@H]2CC(=O)N1CCCC1 | 5 | / | 0 | -2 | 0 | / | /
CC(=O)Nc1cccc(-c2ccnc3c2CC(C(=O)NCc2ccc(N(C)C)cc2)O3)c1 (configuration not stated) | -9 | 17* | -3 | -2 | -1 | 10* | 1
CCOC(=O)CSc1ccc2nnc(-c3cccnc3)n2n1 | -2 | 7.5* | -3 | -1 | -1 | -3 | -1
O=C(Nc1cc(C(F)(F)F)ccc1N1CCOCC1)c1cnccn1 | 0 | 1 | 2 | 0 | 0 | / | /
COc1ccccc1-n1c(-c2ccc(Cl)cc2)c[nH]c1=S | 4 | 7.5* | -3 | -1 | -3 | -3 | -1
COCCN=c1scc(-c2cccs2)n1/N=C/c1ccc(O)c(O)c1O | -5 | 13* | 6 | 6 | 3 | 11* | 10*
COCCNC(=O)CS(=O)Cc1nc(-c2ccccc2C)oc1C (configuration not stated) | 1 | 12* | 2 | -1 | -3 | -1 | 1
CCOc1ccc(-c2nnc(N3CCOCC3)c3ccccc23)cc1 | -2 | 12* | -1 | 1 | -5 | 6.7* | -1
Nc1c(N(Cc2ccccc2)C(=O)CCc2ccccc2)c(=O)[nH]c(=O)n1Cc1ccccc1 | 1 | 9.8* | -1 | 0 | -2 | -1 | 1
O=C1CCC([N+](=O)[O-])C(c2ccc(C(F)(F)F)cc2)N1 (configuration not stated) | 12 | 8.2* | -1 | 2 | -1 | 2 | -2
O=c1c2ccccc2ncn1Cc1ccc(Cl)c(Cl)c1 | -4 | 6.3* | -6 | -2 | -2 | 1 | -2
CCOC(=O)C1CCN(CC(O)COCc2ccc(Cl)cc2)CC1 (configuration not stated) | 7 | -2 | -1 | -3 | 3 | / | /
Cc1nn(-c2ccccc2)c(C)c1C(=O)OCC(=O)Nc1ccccc1 | -3 | 2 | 2 | 1 | -1 | / | /
COc1ccc(Cc2c(C3CCCCC3)nc3c(Cl)cc(C(F)(F)F)cn23)c(C)c1 | 10 | / | -3 | 11 | 6 | / | /
c1cc(CNCC2CCCO2)ccn1 (configuration not stated) | -3 | 1 | 2 | 4 | 2 | / | /
SMILES | TDP2 inh | Rin1-Abl PPI inh | LEDGF integ inh | UHRF1 binding | MBD2 DNA inh | Rin1-Abl confirm | GFP quench | others
COc1cc2cc(NC(C)=O)cc(NCc3ccccc3)c2cc1OC | 6 | -4 | 2 | -1 | -1 | / | /
O=S1(=O)CC(N2CCCCC2)CN1C1CCCCC1 (configuration not stated) | -11 | 0 | 1 | 1 | -2 | / | /
COC(=O)[C@]12C=CCN1[C@@H](c1ccc(OC)c(OC)c1)c1c(c3ccccc3n1S(=O)(=O)c1ccc(C)cc1)C2 | -5 | / | -2 | 1 | 0 | / | /
COC(=O)[C@H](CC(C)C)N(CCCc1cn(CC2CCCCC2)nn1)S(=O)(=O)c1ccc(F)cc1Br | -3 | / | 3 | -1 | -2 | / | /
C=Cc1ccc(C(=O)N2CCC(n3nnc4ncccc43)CC2)cc1 | 1 | / | 0 | 1 | 3 | / | /
Cc1ccc(NC(=O)C2CCN(S(=O)(=O)c3c(C)noc3/C=C/c3ccco3)CC2)nc1 | -14 | -1 | 1 | 2 | 0 | / | /
C=CCn1c(C)nnc1SCC(=O)Nc1nc(C)c(C(=O)N(C)C)s1 | 1 | 13* | -1 | 2 | 0 | 0 | 0
Cc1nn(-c2ccccc2)c(C)c1C(=O)OCC(=O)N(C)c1ccccc1 | -13 | 9.0* | -8 | 2 | -4 | 2 | -1
CN1CCN(C(=O)CSc2nc(-c3ccncc3)ccc2C#N)CC1 | -8 | 10* | 1 | 1 | -2 | 17* | 3 | GFP quench dose=>68
CCC1CCCCN1CCCNC(=O)c1ccc2c(c1)c(C)c(C)n2CC (configuration not stated) | 0 | 15* | -3 | 4 | 4 | -4 | 2
COc1ccccc1NC(=O)N(C)C[C@H]1OCc2cnnn2CCCC(=O)N([C@@H](C)CO)C[C@H]1C | 6 | -1 | -3 | 2 | 2 | / | /
COc1ccc(C[C@H]2CN3C(=NC[C@@H]3Cc3ccc(O)cc3)N2C[C@H](C)NC(=O)c2ccc(C)c(Br)c2)cc1 | / | 9.4* | / | / | / | 1 | 0
CCCC[C@H]1C2CC(OC(=O)Nc3ccc(F)cc3)C(C2)[C@H]2CCCCN21 (some centres not stated) | -9 | / | -3 | 2 | 0 | / | /
CC1(C(=O)NCc2ccc(Cl)cc2)CCN1C(=O)Cc1ccc(Cl)cc1Cl (configuration not stated) | 1 | 0 | -3 | 1 | -3 | / | /
C#CCOC(=O)CCC(=O)NCCc1ccccc1 | 3 | -3 | 0 | 6 | 0 | / | /
COC(=O)C[C@H]1CC[C@@H]2[C@@H](COc3ccc(NC(=O)Nc4cccc(C)c4)cc3C(=O)N2C)O1 | 2 | / | -3 | -1 | 2 | / | /

Assay outcomes from PubChem BioAssay.
